Data set [1] can be described thus: Therapeutic index, ratio of MTD for MDCK2 cells to IC50 for Influenza A/PR8/34 (H1N1) virus. It counts as cell-based. Conditions: dog, read-out: TI. In outline:
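TI = MTC/IC50. IC50 comes from a focus reduction cell ELISA (anti-NP antibody HB65) in MDCKII cells, which were pre-incubated 5 min with serially diluted compound and then infected with serially diluted A/PR8/34. IC50 was obtained by regression where a dose-effect relation was seen; assays were run at least twice.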

Data set [2] has as its system Influenza A virus. Briefly: Antiviral activity against Influenza A/PR8/34 (H1N1) virus infected in MDCK2 cells assessed as raft modulation using N-terminally sterol-linked peptide as tracer relative to control. On the set-up: concentration or dose not given beside the values. The format is functional, A/Puerto Rico/8/1934(H1N1), MDCK-II. Put shortly:
(§1)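 Raft liposomes (mol %: cholesterol 35, sphingomyelin 10.5, ganglioside M1 3.5, phosphatidylcholine 25.5, phosphatidylserine 25.5). Tracer is perylene or an N-terminally sterol-linked peptide inserted in the outer leaflet. Liposome/buffer partitioning is read by fluorescence; P is approximated as the membrane/aqueous tracer ratio. Disrafting % = 100×{1−P_steroid/P_DMSO}; augmentation % = −100×{1−P_DMSO/P_steroid}.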

Data set [3] relates to Influenza A virus. Briefly: Antiviral activity against Influenza A/PR8/34 (H1N1) virus infected in MDCK2 cells assessed as inhibition of virus reproduction by ELISA. It counts as functional, organism-based. Conditions: A/Puerto Rico/8/1934(H1N1), MDCK-II.
In data set [4] the test system is Influenza A virus. Briefly: Antiviral activity against Influenza A/PR8/34 (H1N1) virus infected in MDCK2 cells assessed as inactivation of virus by virucidal assay relative to control. It counts as functional, A/Puerto Rico/8/1934(H1N1), MDCK-II. On the set-up: concentration or dose not given beside the values. Put shortly:
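Influenza A/PR8/34 (H1N1) incubated with compound for 30 min, then titrated by focus reduction assay (cell ELISA in MDCKII cells with anti-nucleoprotein antibody HB65). Activity expressed relative to DMSO solvent control set at 100%.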

Data set [5] has as its system Influenza A virus. Briefly: Antiviral activity against Influenza A/PR8/34 (H1N1) virus infected in MDCK2 cells assessed as raft modulation using perylene as tracer relative to control. It counts as functional, A/Puerto Rico/8/1934(H1N1), MDCK-II. On the set-up: concentration or dose not given beside the values. In outline:
as §1

For data set [6], the system named is Influenza A virus. Briefly: Antiviral activity against Influenza A/PR8/34 (H1N1) virus infected in MDCK2 cells assessed as inhibition of virus budding by ELISA relative to control. The format is functional, A/Puerto Rico/8/1934(H1N1), MDCK-II. In outline: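 Infected MDCKII cells biotinylated 6 h post-infection; excess biotin quenched, and virus budded over the next hour harvested. Biotinylated particles captured on streptavidin-coated plates and detected by ELISA. Result relative to DMSO solvent control (100%).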
(In general: ELISA stands for enzyme-linked immunosorbent assay.)

Data set [7] can be described thus: Cytotoxicity against MDCK2 cells assessed as maximum tolerated concentration by lactate dehydrogenase release assay. It counts as cell-based, Canis lupus familiaris, MDCK-II. As to conditions: dog, read-out: MTD. Put shortly: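 Maximum tolerated concentration in MDCKII cells from LDH release, determined under focus reduction assay conditions.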

As usually defined, the IC50 is the midpoint of a concentration-inhibition curve. A word on the IC90: it is the point of the concentration-response curve where the effect stands at 90%. Turning to `CC(C)CCC[C@@H](C)[C@H]1CC[C@H]2[C@@H]3CC[C@H]4C[C@@H](N(C)C)CC[C@]4(C)[C@H]3CC[C@]12C`, the selectivity ratio in data set [1] worked out at 4.1. The Activity in the data set on Influenza A virus [2] was 15.6%; in the data set on Influenza A virus [4], 0%; with Influenza A virus [5] it was 15.5%. For the same compound, the concentration for half-maximal inhibition (IC50) in the data set on Influenza A virus [3] was 3.7 µM. In addition, the IC90 in the data set on Influenza A virus [3] was no less than 15 µM. In the data set on Influenza A virus [6], the “inhibition (INH)” value is on record as 42.8%. Besides, the MNTC in data set [7] is 15 µM.

For the compound `CC(C)CCC[C@@H](C)[C@H]1CC[C@H]2[C@@H]3CC[C@@]4(O)[C@H](O)C(=O)CC[C@]4(C)[C@H]3CC[C@]12C`, the IC50 in the data set on Influenza A virus [3] was 16 µM.

Regarding `CC(C)CCC[C@@H](C)[C@H]1CC[C@H]2[C@@H]3CC=C4C[C@@H](N)CC[C@]4(C)[C@H]3CC[C@]12C`, in data set [1], the selectivity ratio amounted to 2.9. In addition, the results for the Activity in the data set on Influenza A virus [2], with Influenza A virus [4] and with Influenza A virus [5] were 78.8%, 63.4% and 83.2%, respectively. The concentration for half-maximal inhibition (IC50) in the data set on Influenza A virus [3] worked out at 8.6 µM. Besides, the 90% effect concentration (IC90) with Influenza A virus [3] is 11.4 µM. Moreover, in the data set with Influenza A virus [6], the “inhibition (INH)” value is 50.9%. Moreover, the MNTC in data set [7] came to 25 µM.

On to `CC(C)CCCC(C)C1CCC2C3CCC4CC(N)CCC4(C)C3CCC12C` (centres undefined), for which, in data set [1], the selectivity ratio stood at 8.8. The Activity with Influenza A virus [2] is -7.1%; with Influenza A virus [4], 47.8%; in the data set with Influenza A virus [5] it was -42.4%. Moreover, the half-maximal inhibitory concentration (IC50) in the data set with Influenza A virus [3] turned out to be 1.7 µM. For the same compound, in the data set on Influenza A virus [3], the IC90 was 9 µM. Besides, the “inhibition (INH)” value in the data set on Influenza A virus [6] is recorded as 51.8%. For the same compound, the MNTC in data set [7] came to 15 µM.

As to `CC(C)CCC[C@@H](C)[C@H]1CC[C@H]2[C@@H]3CC[C@H]4C[C@H](N)CC[C@]4(C)[C@H]3CC[C@]12C`, in data set [1], the selectivity ratio worked out at 7.9. Also, the Activity in the data set on Influenza A virus [2] was 56.3%; with Influenza A virus [4], 28.5%; with Influenza A virus [5], -72.8%. Besides, the IC50 in the data set with Influenza A virus [3] turned out to be 1.9 µM. The IC90 in the data set on Influenza A virus [3] is no less than 15 µM. The “inhibition (INH)” value with Influenza A virus [6] stood at 79.9%. The MNTC in data set [7] was determined as 15 µM.

With `CC(C)CCC[C@@H](C)[C@H]1CC[C@H]2[C@@H]3CC[C@H]4NCCC[C@]4(C)[C@H]3CC[C@]12C`, the selectivity ratio in data set [1] amounted to 2.5. Besides, the Activity is reported as 36.1% in the data set on Influenza A virus [2], 0% in the data set with Influenza A virus [4] and 2.8% with Influenza A virus [5]. Further, the IC50 in the data set on Influenza A virus [3] was determined as 5.9 µM. Further, the “inhibition (INH)” value in the data set with Influenza A virus [6] turned out to be 20.4%. Besides, in data set [7], the MNTC was 15 µM.

In the case of `CC(C)CCC[C@@H](C)[C@H]1CC[C@H]2[C@@H]3CC[C@H]4C[C@@H](CN)CC[C@]4(C)[C@H]3CC[C@]12C`, the selectivity ratio in data set [1] came out at 9.4. The results for the Activity in the data set on Influenza A virus [2], in the data set with Influenza A virus [4] and with Influenza A virus [5] were -39.3%, 90.3% and -66.6%, respectively. Also, the concentration for half-maximal inhibition (IC50) with Influenza A virus [3] worked out at 4 µM. In the data set on Influenza A virus [3], the IC90 came out at 11.6 µM. Also, the “inhibition (INH)” value with Influenza A virus [6] was determined as 30.7%. Moreover, in data set [7], the MNTC worked out at 37.5 µM.

As for `CC(C)CCC[C@@H](C)[C@H]1CC[C@H]2[C@@H]3CC[C@H]4C[C@@H](CCN)CC[C@]4(C)[C@H]3CC[C@]12C`, the selectivity ratio in data set [1] was found to be 23.8. The results for the Activity in the data set with Influenza A virus [2], with Influenza A virus [4] and in the data set on Influenza A virus [5] were 31.2%, 132% and -38.2%, respectively. Further, in the data set on Influenza A virus [3], the 50% inhibitory concentration (IC50) was determined as 2.1 µM. Also, the 90% effect concentration (IC90) with Influenza A virus [3] came to 13.4 µM. In the data set on Influenza A virus [6], the “inhibition (INH)” value is given as 65%. The MNTC in data set [7] is 50 µM.

For `CC(C)CCC[C@@H](C)[C@H]1CC[C@H]2[C@@H]3CC[C@H]4C[C@](O)(CN)CC[C@]4(C)[C@H]3CC[C@]12C`, in data set [1], the selectivity ratio came out at 10.9. In addition, the Activity was 15.6% in the data set on Influenza A virus [2], 64.2% in the data set on Influenza A virus [4] and -41.5% in the data set on Influenza A virus [5]. In addition, the IC50 in the data set on Influenza A virus [3] came out at 2.3 µM. In addition, the IC90 with Influenza A virus [3] worked out at 21.5 µM. Besides, the “inhibition (INH)” value with Influenza A virus [6] turned out to be 41%. The MNTC in data set [7] worked out at 25 µM.

For `CC(C)CCC[C@@H](C)[C@H]1CC[C@H]2[C@@H]3CC[C@H]4C[C@H](O)[C@@H](N)C[C@]4(C)[C@H]3CC[C@]12C`, the selectivity ratio in data set [1] was found to be 16. Further, the Activity in the data set with Influenza A virus [2] is 32.3%; with Influenza A virus [4], 75.5%; in the data set on Influenza A virus [5] it was 26.5%. The IC50 in the data set with Influenza A virus [3] came out at 4.7 µM. In addition, the 90% effect concentration (IC90) with Influenza A virus [3] was 62 µM. The “inhibition (INH)” value in the data set on Influenza A virus [6] was 53%. Further, the MNTC in data set [7] is 75 µM.

With `CN[C@H]1CC[C@@]2(C)[C@@H](CC[C@@H]3[C@@H]2CC[C@]2(C)[C@@H]([C@H](C)CCCC(C)C)CC[C@@H]32)C1`, the selectivity ratio in data set [1] came to 7.6. Also, the Activity in the data set with Influenza A virus [2] was -7%; in the data set with Influenza A virus [4], 0%; with Influenza A virus [5] it was -50.5%. Moreover, the concentration for half-maximal inhibition (IC50) in the data set on Influenza A virus [3] was determined as 3.3 µM. The IC90 in the data set with Influenza A virus [3] was 17.5 µM. In addition, in the data set with Influenza A virus [6], the “inhibition (INH)” value is listed as 33.8%. Further, the MNTC in data set [7] came to 25 µM.

Regarding `CC(C)CCC[C@@H](C)[C@H]1CC[C@H]2[C@@H]3CC[C@H]4CCNCC[C@]4(C)[C@H]3CC[C@]12C`, the selectivity ratio in data set [1] was found to be 3.8. For the same compound, in the data set with Influenza A virus [3], the half-maximal inhibitory concentration (IC50) was determined as 3.3 µM and the concentration for an effect of 90% (IC90) was 9.7 µM. In addition, the Activity in the data set on Influenza A virus [4] was 44.1%. In addition, in the data set with Influenza A virus [6], the “inhibition (INH)” value came to 61.8%. Also, the MNTC in data set [7] is 12.5 µM.

`CC(C)CCC[C@@H](C)[C@H]1CC[C@H]2[C@@H]3CC[C@H]4C[C@H](CN)CC[C@]4(C)[C@H]3CC[C@]12C`: the selectivity ratio in data set [1] came to 10.1. Also, the results for the Activity with Influenza A virus [2], in the data set on Influenza A virus [4] and in the data set with Influenza A virus [5] were -39.6%, 50.9% and -60.3%, respectively. Besides, in the data set with Influenza A virus [3], the IC50 is 3.7 µM. Besides, in the data set with Influenza A virus [3], the 90% effect concentration (IC90) is 7.7 µM. Moreover, in the data set on Influenza A virus [6], the “inhibition (INH)” value is listed as 12.7%. For the same compound, the MNTC in data set [7] is 37.5 µM.

Regarding `CC(C)CCC[C@@H](C)[C@H]1CC[C@H]2[C@@H]3CC[C@@]4(O)[C@H](O)[C@@H](O)CC[C@]4(C)[C@H]3CC[C@]12C`, the selectivity ratio in data set [1] came out at 0.9. The Activity in the data set on Influenza A virus [2] was -36.5%; in the data set on Influenza A virus [4], 76.7%; with Influenza A virus [5], -65.2%. The IC50 in the data set on Influenza A virus [3] amounted to 16.1 µM. The “inhibition (INH)” value in the data set with Influenza A virus [6] amounted to 39.4%. The MNTC in data set [7] was 15 µM.

With `CC(C)CCC[C@@H](C)[C@H]1CC[C@H]2[C@@H]3CC[C@H]4C[C@@H]([N+](C)(C)C)CC[C@]4(C)[C@H]3CC[C@]12C.[I-]`, the selectivity ratio in data set [1] stood at 3.6. Also, the Activity in the data set with Influenza A virus [2] amounted to 83.5%; with Influenza A virus [4], 16%; with Influenza A virus [5], 90.3%. The concentration for half-maximal inhibition (IC50) with Influenza A virus [3] worked out at 3.5 µM. In the data set with Influenza A virus [3], the IC90 is no less than 12.5 µM. Also, in the data set on Influenza A virus [6], the “inhibition (INH)” value is 94.4%. The MNTC in data set [7] turned out to be 12.5 µM.

Source of the values: ChEMBL document CHEMBL2417401, “Evaluation of steroidal amines as lipid raft modulators and potential anti-influenza agents” (Bioorg Med Chem Lett, 2013).
